Experimental data gathered from unrelated publications.
Compare with care: the assays were run in different laboratories.
Spike glycoprotein: Spike glycoprotein (Severe acute respiratory syndrome coronavirus 2, UniProt P0DTC2)
SLC18A2: Synaptic vesicular amine transporter (SLC18A2, Homo sapiens, UniProt Q05940)

`CC[C@H](C)[C@H](NC(=O)[C@H](CCCCNC(=O)CN(CCNC(=O)CN(CCNC(=O)CN(CCNC(=O)CN(CCNC(=O)[C@H](CCCNC(=N)N)NC(C)=O)C(=O)Cn1ccc(N)nc1=O)C(=O)Cn1cnc2c(=O)[nH]c(N)nc21)C(=O)Cn1cnc2c(=O)[nH]c(N)nc21)C(=O)Cn1ccc(N)nc1=O)NC(=O)[C@H](CC(=O)O)NC(=O)[C@H](CO)NC(=O)[C@@H](NC(=O)[C@H](CCCNC(=N)N)NC(=O)[C@H](CCSC)NC(=O)[C@H](CO)NC(=O)[C@H](C)NC(=O)[C@H](CCC(=O)O)NC(=O)[C@H](C)NC(=O)[C@H](Cc1c[nH]cn1)NC(=O)CNC(=O)[C@H](CC(C)C)NC(=O)[C@H](CCC(=O)O)NC(=O)[C@H](CC(=O)O)NC(=O)[C@H](CC(C)C)NC(=O)[C@H](CC(C)C)NC(=O)[C@H](CCCNC(=N)N)NC(=O)[C@H](CS)NC(=O)[C@H](CCCC(=O)NCCN(CC(=O)NCCN(CC(=O)NCCN(CC(=O)NCCN(CC(=O)N[C@@H](CCCNC(=N)N)C(N)=O)C(=O)Cn1cnc2c(=O)[nH]c(N)nc21)C(=O)Cn1ccc(N)nc1=O)C(=O)Cn1ccc(N)nc1=O)C(=O)Cn1cnc2c(=O)[nH]c(N)nc21)NC(=O)[C@H](CCC(=O)O)NC(=O)[C@H](Cc1ccc(O)cc1)NC(=O)[C@@H](NC(=O)[C@H](CCCCN)NC(=O)[C@H](CCC(N)=O)NC(=O)[C@H](CC(C)C)NC(=O)[C@@H](NC(=O)[C@H](Cc1c[nH]c2ccccc12)NC(=O)[C@H](CCC(=O)O)NC(=O)[C@H](CCCCN)NC(=O)[C@H](CC(=O)O)NC(C)=O)[C@@H](C)CC)[C@@H](C)CC)C(C)C)C(=O)N[C@@H](Cc1ccc(O)cc1)C(=O)N[C@@H](CCC(=O)O)C(=O)N[C@@H](Cc1ccccc1)C(=O)N[C@@H](CCSC)C(=O)N[C@@H](CCCCN)C(=O)N[C@@H](CCCCN)C(N)=O` has a Kd of 27 nM (Spike glycoprotein; binding; SPR).
For `COc1cc(CCNC(C)c2ccccc2O)c(OC)cc1C#N` (stereo not drawn), the Ki was 912 nM (Alpha-2A adrenergic receptor (ADRA2A, Homo sapiens, UniProt P08913); cell-free assay; radioligand).
For `CC[C@H](C)[C@H](NC(=O)[C@H](CCCCNC(=O)CN(CCNC(=O)CN(CCNC(=O)CN(CCNC(=O)CN(CCNC(=O)[C@H](CCCNC(=N)N)NC(C)=O)C(=O)Cn1ccc(N)nc1=O)C(=O)Cn1cnc2c(=O)[nH]c(N)nc21)C(=O)Cn1cnc2c(=O)[nH]c(N)nc21)C(=O)Cn1ccc(N)nc1=O)NC(=O)[C@H](CC(=O)O)NC(=O)[C@H](CO)NC(=O)[C@@H](NC(=O)[C@H](CCCNC(=N)N)NC(=O)[C@H](CCSC)NC(=O)[C@H](CO)NC(=O)[C@H](C)NC(=O)[C@H](CCC(=O)O)NC(=O)[C@H](C)NC(=O)[C@H](Cc1c[nH]cn1)NC(=O)CNC(=O)[C@H](CC(C)C)NC(=O)[C@H](CCC(=O)O)NC(=O)[C@H](CC(=O)O)NC(=O)[C@H](CC(C)C)NC(=O)[C@H](CC(C)C)NC(=O)[C@H](CCCNC(=N)N)NC(=O)[C@H](CCS)NC(=O)[C@H](CCCC(=O)NCCN(CC(=O)NCCN(CC(=O)NCCN(CC(=O)NCCN(CC(=O)N[C@@H](CCCNC(=N)N)C(N)=O)C(=O)Cn1cnc2c(=O)[nH]c(N)nc21)C(=O)Cn1ccc(N)nc1=O)C(=O)Cn1ccc(N)nc1=O)C(=O)Cn1cnc2c(=O)[nH]c(N)nc21)NC(=O)[C@H](CCC(=O)O)NC(=O)[C@H](Cc1ccc(O)cc1)NC(=O)[C@@H](NC(=O)[C@H](CCCCN)NC(=O)[C@H](CCC(N)=O)NC(=O)[C@H](CC(C)C)NC(=O)[C@@H](NC(=O)[C@H](Cc1c[nH]c2ccccc12)NC(=O)[C@H](CCC(=O)O)NC(=O)[C@H](CCCCN)NC(=O)[C@H](CC(=O)O)NC(C)=O)[C@@H](C)CC)[C@@H](C)CC)C(C)C)C(=O)N[C@@H](Cc1ccc(O)cc1)C(=O)N[C@@H](CCC(=O)O)C(=O)N[C@@H](Cc1ccccc1)C(=O)N[C@@H](CCSC)C(=O)N[C@@H](CCCCN)C(=O)N[C@@H](CCCCN)C(N)=O`, the Kd was 5.2 nM (Spike glycoprotein; binding; SPR).
The IC50 of `CCOC(=O)c1ccc(OC(=O)CCCCCN=C(N)N)cc1` is reported as 316 nM (Plasminogen (PLG, Homo sapiens, UniProt P00747); enzyme activity; inhibitor).
With `O=C(Nc1ccc2c(c1)C=CCP(=O)(O)O2)c1ccccc1Br` the Ki was greater than 10000 nM (Carbonic anhydrase 2 (CA2, Homo sapiens, UniProt P00918); enzyme activity; inhibitor; stopped-flow).
The IC50 of `O=c1[nH]c2ccccc2n1CCCN1CCC(n2c(=O)[nH]c3cc(Cl)ccc32)CC1` is reported as 58 nM (SLC18A2; transporter uptake; inhibitor).
`Cn1c(=O)c2[nH]cnc2n(C)c1=O` gave an IC50 of 5600 nM (Solute carrier family 22 member 11 (SLC22A11, Homo sapiens, UniProt Q9NSA0); transporter uptake; inhibitor).
For `COc1ccc(C(=O)Nc2ccc3c(c2)C=CCP(=O)(O)O3)cc1`, the Ki was greater than 10000 nM (Carbonic anhydrase 1 (CA1, Homo sapiens, UniProt P00915); enzyme activity; inhibitor; stopped-flow).
`O=c1[nH]c2ccccc2n1C1CCN(CCCC(c2ccc(F)cc2)c2ccc(F)cc2)CC1` has an IC50 of 386 nM (SLC18A2; transporter uptake; inhibitor; radiometric; cell membranes).
